Screening results: PubChem, several laboratories
Shown is part of a subset that was picked to be rich in hits.
S1P4 antagonist = blocks the human S1P4 receptor. O95977. inhibition, % at 4.98 µM. S1P4-expressing cells, antagonist mode, reporter read-out. 0.26% of 220,000 active; in the data active means inhibition above about 29%;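 further: 0% = wells stimulated with agonist and 100% = vehicle wells without agonist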
Mdm2 ligase inh = inhibitors of human Mdm2 E3 ubiquitin ligase | Q00987 | cell-based MDM2 ubiquitination luciferase reporter, 2 h; 0 = plate control, 100 = twice control, blank-subtracted | signal enhancement, % at 5 µM | 0.11% of 210,000 active | AID 1230;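 active means signal enhancement of 30% or more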;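 further: luminescence tracks abundance of the self-degrading MDM2-luciferase fusion protein; higher signal means inhibition of MDM2 E3 ligase activity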
Target sequence (Q00987 whole entry, looked up, the tested form may be a part): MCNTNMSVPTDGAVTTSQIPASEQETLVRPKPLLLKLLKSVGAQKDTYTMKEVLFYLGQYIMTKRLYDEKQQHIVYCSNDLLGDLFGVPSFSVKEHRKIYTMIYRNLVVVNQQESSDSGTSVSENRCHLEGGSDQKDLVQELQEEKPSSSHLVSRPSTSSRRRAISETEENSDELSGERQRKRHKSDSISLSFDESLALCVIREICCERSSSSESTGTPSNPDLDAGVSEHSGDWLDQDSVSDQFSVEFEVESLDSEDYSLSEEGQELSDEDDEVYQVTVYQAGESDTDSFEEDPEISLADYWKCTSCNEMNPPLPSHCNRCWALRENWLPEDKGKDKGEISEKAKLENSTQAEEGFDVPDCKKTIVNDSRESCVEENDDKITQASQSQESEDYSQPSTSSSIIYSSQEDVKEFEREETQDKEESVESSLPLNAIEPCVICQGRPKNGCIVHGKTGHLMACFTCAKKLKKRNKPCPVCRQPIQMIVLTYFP
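Test system: mammalian cells stably expressing self-ubiquitinating, self-degrading MDM2 E3–luciferase fusion; Amount: 2000 cells in each well; Medium: DMEM; Schedule: 4 h settle plus 2 h compound, 37 °C; Technique: SteadyLite luciferase luminescence after 15 min room-temperature reagent incubation; Benchmarks: plate control and blank wells.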
S1P4 ag = human S1P4 receptor agonism; S1P4-expressing cell line, agonist reporter assay; activation, % at 4.98 µM; 0.35% of 220,000 active; in the data active means activation above about 11%;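 further: 0% = DMSO vehicle and 100% = reference agonist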
L major viab = reduces viability of Leishmania major promastigotes. resazurin fluorescence viability. 9% of 200,000 active. inhibition, % at 10 µM. AID 1063; in the data active means inhibition above about 50%;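 further: promastigotes grown with compound for 44 hours at 28 °C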
S1P3 antagonist = blocks the human S1P3 receptor; Q99500; CHO S1P3 NFAT-BLA reporter, FRET fluorescence, antagonist mode; inhibition, % at 4.98 µM; 0.27% of 170,000 active; AID 485;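 active means inhibition above the plate cutoff, the mean inhibition of test wells on that plate plus 3 SD, cut at about 28% in these data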;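 further: cells challenged with S1P at its EC80 of 0.8 µM; blue over green emission ratio from cleaved BLA substrate after 4 h stimulation; 0% = S1P-stimulated wells and 100% = unstimulated DMSO-only wells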
The depositor's hits bear a star.

Screening CCOc1ccc(OCC)c(NC(=O)CCn2cccc2)c1 returned S1P4 antagonist 5, Mdm2 ligase inh -13, S1P4 ag 2, L major viab 2 and S1P3 antagonist 17.
`Cc1ccc(NC(=O)CSc2nnc(-c3ccncc3)n2C)cc1S(=O)(=O)N1CCOCC1` gave S1P4 antagonist 0, Mdm2 ligase inh -12, S1P4 ag 1, L major viab -7 and S1P3 antagonist 4.
`Cn1cc(C(=O)c2ccc(F)cc2)cc1-c1nc2ccccc2n1C` gave S1P4 antagonist -7, Mdm2 ligase inh -15, S1P4 ag -1, L major viab 71* and S1P3 antagonist 13.
CC(=O)c1ccc(NC(=S)N2CCCCCC2)cc1 was read as S1P4 antagonist -6, Mdm2 ligase inh -5, S1P4 ag 0, L major viab -2 and S1P3 antagonist -8.
`Cc1ccc(NC(=S)N/N=C/c2ccc([N+](=O)[O-])s2)cc1` gave S1P4 antagonist -20, Mdm2 ligase inh 12, S1P4 ag 1, L major viab 89* and S1P3 antagonist 0.
`S=C(NCCCN1CCOCC1)NC1CC1` gave S1P4 antagonist -10, S1P4 ag 0, L major viab -8 and S1P3 antagonist -6.
For O=C(O)C1CCC(=O)N1C(=O)OCc1ccccc1 (stereo unspecified) the results were S1P4 antagonist 2, Mdm2 ligase inh -11, S1P4 ag -1 and S1P3 antagonist -7.
`COc1ccc(Nc2nc(NCc3ccco3)nc(N/N=C/c3ccc(O)cc3)n2)cc1` gave S1P4 antagonist -21, Mdm2 ligase inh -9, S1P4 ag 1, L major viab 9 and S1P3 antagonist 1.
For CC1(C)C2CCC(C2)C1(C)NC(=O)CN1CCN(Cc2ccccc2)CC1 (stereo unspecified) the results were S1P4 antagonist 10, Mdm2 ligase inh -3, S1P4 ag 1, L major viab 81* and S1P3 antagonist 12.
Screening COc1cccc(-c2nc(CS(=O)(=O)c3ccccc3)no2)c1 returned S1P4 antagonist -5, Mdm2 ligase inh -4, S1P4 ag 2 and L major viab -2.
For COc1ccc(Cl)cc1Nc1nc(-c2sc(NC(=O)C(C)(C)C)nc2C)cs1 the results were S1P4 antagonist -21, Mdm2 ligase inh -9, S1P4 ag 1 and L major viab 96*.
For CCOc1ncccc1C(=O)OCC(=O)c1ccc(C)c(C)c1 the results were S1P4 antagonist -10, Mdm2 ligase inh -9, S1P4 ag -1, L major viab -1 and S1P3 antagonist -9.
For CCN(CC)CCn1c(=N)n(CCOc2ccccc2)c2ccccc21 the results were S1P4 antagonist -12, Mdm2 ligase inh -9, S1P4 ag 1 and L major viab 93*.
`Cc1ccc(NC(=O)c2cnccn2)cc1S(=O)(=O)N(C)C` gave S1P4 antagonist -6, Mdm2 ligase inh 1, S1P4 ag 1, L major viab 83* and S1P3 antagonist -9.
For c1ccc(C2Nc3ccccc3-c3nc4ccccc4n32)cc1 (stereo unspecified) the results were S1P4 antagonist -12, Mdm2 ligase inh -19, S1P4 ag 2 and L major viab 69*.
C=CCn1c(C)cc(C(=O)COc2ccc(S(=O)(=O)N3CCCC3)cc2[N+](=O)[O-])c1C was read as S1P4 antagonist -9, Mdm2 ligase inh -9, S1P4 ag -1, L major viab 86* and S1P3 antagonist -4.
For CC(=O)c1c(C(C)=O)c(C)n(-c2cccc([N+](=O)[O-])c2)c1C the results were S1P4 antagonist -1, Mdm2 ligase inh -7, S1P4 ag 0, L major viab 29 and S1P3 antagonist 2.
`NC(=O)C1CCN(C2=C(Cl)C(=O)c3ccccc3C2=O)CC1` gave S1P4 antagonist -7, Mdm2 ligase inh -43, S1P4 ag -3 and L major viab 99*.
Screening CCn1cc(CNC(=O)c2cc(-c3cc(OC)ccc3OC)nc3ccccc23)c(C)n1 returned S1P4 antagonist -7, Mdm2 ligase inh -14, S1P4 ag 1, L major viab 56* and S1P3 antagonist -5.
Screening COc1ccc(C(=O)CC(Nc2ccc([N+](=O)[O-])cc2)c2ccc(Cl)cc2)cc1 (stereo unspecified) returned S1P4 antagonist -2, Mdm2 ligase inh -8, S1P4 ag -2 and L major viab 31.
CCCCn1c(=NC(=O)c2ccc3c(c2)OCO3)c(C#N)cc2c(=O)n3cccc(C)c3nc21 was read as S1P4 antagonist -2, Mdm2 ligase inh -23, S1P4 ag 3, L major viab 86* and S1P3 antagonist -5.
CCOc1ccc(NC(=S)N=Nc2c(O)[nH]c3ccccc23)cc1 was read as S1P4 antagonist -10, Mdm2 ligase inh -10, S1P4 ag 1, L major viab 98* and S1P3 antagonist -17.
Screening O=C(CSc1nc2[nH]ncc2c(=O)n1-c1ccccc1Br)NCc1ccco1 returned S1P4 antagonist -11, Mdm2 ligase inh -8, S1P4 ag -1, L major viab 3 and S1P3 antagonist 83*.
For O=C(CSC(=S)N1CCSCC1)c1ccc(Cl)cc1 the results were S1P4 antagonist -18, Mdm2 ligase inh -30, S1P4 ag 1, L major viab -6 and S1P3 antagonist 16.
For O=C1CCC(C(=O)OCC(=O)N2N=C3/C(=C/c4ccccc4)CCCC3C2c2ccccc2)N1 (stereo unspecified) the results were S1P4 antagonist -1, Mdm2 ligase inh 0, S1P4 ag 2 and L major viab 9.
CCCc1cc(N2CCN(C(=O)c3ccco3)CC2)n2c(nc3ccccc32)c1C#N was read as S1P4 antagonist -26, Mdm2 ligase inh -2, S1P4 ag 2 and L major viab 71*.
For Cc1ccc(Nc2c(-c3ccccn3)nc3ccc(C)cn23)cc1 the results were S1P4 antagonist 7, Mdm2 ligase inh -30, S1P4 ag 1, L major viab 101* and S1P3 antagonist 8.
For COCCNC(=O)c1cc(C(=O)CC(C)C)c[nH]1 the results were S1P4 antagonist -3, Mdm2 ligase inh -15, S1P4 ag -1, L major viab -6 and S1P3 antagonist -11.
Screening CCNC(=O)NC(=O)COC(=O)CCCSc1nc2ccccc2s1 returned S1P4 antagonist -12, Mdm2 ligase inh -12, S1P4 ag 1, L major viab -4 and S1P3 antagonist -10.
For O=C(N/N=C\c1c(O)ccc2ccccc12)c1ccc(Cn2cccn2)o1 the results were S1P4 antagonist 6, Mdm2 ligase inh -8, S1P4 ag 0, L major viab 98* and S1P3 antagonist 16.
For Cc1ccc(-n2c(CNC(=O)c3cccs3)nnc2SCC(=O)NO)cc1 the results were S1P4 antagonist -11, Mdm2 ligase inh -12, S1P4 ag -2, L major viab 1 and S1P3 antagonist -1.
